3 compounds from ChEMBL document CHEMBL4402517, “Rational modification of Mannich base-type derivatives as novel antichagasic compounds: Synthesis, in vitro and in vivo evaluation” (Bioorg Med Chem, 2019) can be followed below.

Calls of active or inactive are those of the source. No cut-off for these calls is given here.

The IC50 is the concentration at which inhibition is half-maximal.

Data set [1] has as its system Trypanosoma cruzi. The experiment in a line: Trypanocidal activity against Trypanosoma cruzi trypomastigote form infected in African green monkey Vero cells measured after 48 hrs by resazurin dye based assay. The data set is classed as functional, organism-based. A general note: Alamar Blue is a resazurin reagent that responds to reducing activity.
For data set [2], the system named is Trypanosoma cruzi. The data set can be described thus: Antitrypanosomal activity against bloodstream trypomastigote stage of Trypanosoma cruzi IRHOD/CO/2008/SN3;DTU 1 isolated from parasite infected BALB/c Albino mouse cardiac cells after 24 hrs by Neubauer chamber based cell counting method. The data set is classed as functional, organism-based. The conditions noted are these: IRHOD/CO/2008/SN3;DTU 1, 24 h. The method in brief: (§1)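 Bloodstream trypomastigotes were taken by cardiac puncture from infected BALB/c mice and diluted in RPMI + 10% heat-inactivated FBS. At 2 × 10^6/mL they were exposed to 3.1–50.0 µM (lower where needed) for 24 h at 37 °C, 5% CO2, and counted in a Neubauer chamber. Triplicates, at least three experiments; IC50 by nonlinear regression.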

Data set [3] is described as follows: Toxicity in BALB/c mouse infected with Trypanosoma cruzi MHOM/Pe/2011/Arequipa;DTU 5 bloodstream trypomastigote assessed as decrease in serum lactate dehydrogenase level in chronic phase at 20 mg/kg/day, po administered for 5 consecutive days starting from day 70 post infection and measured at day 76 post infection relative to control. It counts as organism-based. Further details: scale not given: the % may be the effect or the level left. The conditions noted are these: in vivo. In outline: (§2)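 Female BALB/c mice (10–12 weeks, 14–20 g; groups of three) were infected i.p. with 5 × 10^5 Arequipa bloodstream trypomastigotes. Dosing was oral at 20 mg/kg/day for 5 days, from day 8 pi (acute) or day 70 pi (chronic), as a 2 mg/ml suspension in 5% DMSO/0.5% HPMC; controls received vehicle. Cyclophosphamide 200 mg/kg i.p. was given at day 80 pi. Serum was collected 2 days post-treatment and at necropsy by cardiac puncture and compared with infected untreated controls.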

For data set [4], the system named is Trypanosoma cruzi. The data set can be described thus: Antitrypanosomal activity against Trypanosoma cruzi TINF/CH/1956/Tulahuen;DTU 6 amastigote forms measured after 72 hrs by Giemsa staining based assay. The data set is classed as functional, organism-based. The conditions noted are these: TINF/CH/1956/Tulahuen;DTU 6, 72 h. The method in brief: (§3)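 Vero cells (1 × 10^4/well, on coverslips) left to adhere 24 h at 37 °C, 5% CO2, then infected with trypomastigotes at MOI 10:1 for 24 h. Free parasites were removed by three PBS washes. Compounds at 3.1, 6.25, 12.5, 25 and 50 µM were incubated 72 h, and amastigotes were counted after Giemsa staining. Triplicates, two separate experiments; IC50 by nonlinear regression.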

For data set [5], the system named is Trypanosoma cruzi. The data set can be described thus: Antitrypanosomal activity against Trypanosoma cruzi MHOM/Pe/2011/Arequipa;DTU 5 bloodstream trypomastigotes infected in BALB/c mouse assessed as reduction in serum Ig-G level in acute phase at 20 mg/kg/day, po administered for 5 consecutive days starting from day 8 post infection and measured at day 14 post infection by ELISA. It counts as functional, organism-based. In outline: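 Sera came from infected BALB/c mice (three per group) dosed orally at 20 mg/kg/day for 5 days. Sampling points: 2 days after treatment, the day before immunosuppression (acute only) and necropsy day. Anti-T. cruzi IgG was measured by indirect ELISA using parasite Fe-SOD as antigen, read as OD at 492 nm.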
(ELISA stands for enzyme-linked immunosorbent assay.)

Data set [6] can be described thus: Selectivity index, ratio of IC50 for African green monkey Vero cells to IC50 for Trypanosoma cruzi IRHOD/CO/2008/SN3;DTU 1 amastigote forms. The conditions noted are these: read-out: Selectivity Index. The data set is classed as toxicity. In outline:
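Vero cells (1 × 10^4/well) were infected with trypomastigotes at MOI 10:1 for 24 h and washed with PBS. They were then exposed to 3.1–50 µM for 72 h at 37 °C in 5% CO2, and amastigotes were counted after Giemsa staining. Triplicates in two determinations; nonlinear regression.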

Data set [7] concerns Trypanosoma cruzi. The data set can be described thus: Trypanocidal activity against Trypanosoma cruzi TINF/CH/1956/Tulahuen;DTU 6 trypomastigote forms infected in BALB/c albino mouse measured after 24 hrs by Neubauer chamber method. The conditions noted are these: TINF/CH/1956/Tulahuen;DTU 6, 24 h.
Data set [8] can be described thus: Selectivity index, ratio of IC50 for African green monkey Vero cells to IC50 for Trypanosoma cruzi MHOM/Pe/2011/Arequipa; DTU 5 trypomastigote forms. The conditions noted are these: read-out: Selectivity Index. The data set is classed as toxicity. In outline:
(§4)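 Bloodstream trypomastigotes were taken from BALB/c mice by cardiac puncture and diluted in RPMI with 10% FBS at 2 × 10^6/mL. They were incubated with 3.1–50.0 µM for 24 h at 37 °C in 5% CO2 and counted in a Neubauer chamber. Triplicate, at least three experiments; nonlinear regression.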

The test system of data set [9] is Trypanosoma cruzi. The experiment in a line: Antitrypanosomal activity against Trypanosoma cruzi IRHOD/CO/2008/SN3;DTU 1 amastigote forms measured after 72 hrs by Giemsa staining based assay. It counts as functional, organism-based. The conditions noted are these: IRHOD/CO/2008/SN3;DTU 1, 72 h. In outline:
as §3

The nature of data set [10]: Toxicity in BALB/c mouse infected with Trypanosoma cruzi MHOM/Pe/2011/Arequipa;DTU 5 bloodstream trypomastigote assessed as decrease in serum urea level in acute phase at 20 mg/kg/day, po administered for 5 consecutive days starting from day 8 post infection and measured at day 14 post infection by biochemical analysis relative to control. The arrangement: scale not given: the % may be the effect or the level left. The conditions noted are these: in vivo. It counts as organism-based. The method in brief:
as §2

Data set [11] relates to Trypanosoma cruzi. The experiment in a line: Antitrypanosomal activity against Trypanosoma cruzi MHOM/Pe/2011/Arequipa;DTU 5 bloodstream trypomastigote infected in BALB/c mouse assessed as parasite-free muscle in chronic phase at 20 mg/kg/day, po administered for 5 consecutive days starting from day 70 post infection followed by cyclophosphamide induced immunosuppression on day 80 post infection measured after day 100 post infection by PCR method relative to control. The data set is classed as functional. In outline: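 Female BALB/c mice (10–12 weeks, three per group) were infected i.p. with 5 × 10^5 Arequipa bloodstream trypomastigotes. Dosing was oral, 20 mg/kg/day for 5 days, as a suspension in 5% DMSO/0.5% HPMC. Cyclophosphamide 200 mg/kg i.p. was given at day 80 pi. At necropsy (day 100) tissues were tested by PCR on the splice leader region (primers TC/TC1, 300 bp). Scored as x/3 mice positive.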

Data set [12] is described as follows: Selectivity index, ratio of IC50 for African green monkey Vero cells to IC50 for Trypanosoma cruzi TINF/CH/1956/Tulahuen;DTU 6 trypomastigote forms. It counts as toxicity. The conditions noted are these: read-out: Selectivity Index. The method in brief:
as §4

Data set [13] concerns Trypanosoma cruzi. The experiment in a line: Antitrypanosomal activity against bloodstream trypomastigote stage of Trypanosoma cruzi MHOM/Pe/2011/Arequipa; DTU 5 isolated from parasite infected BALB/c Albino mouse cardiac cells after 24 hrs by Neubauer chamber based cell counting method. The data set is classed as functional, organism-based. The conditions noted are these: DTU 5, 24 h. The method in brief: as §1

Data set [14] has as its system Trypanosoma cruzi. The data set can be described thus: Antitrypanosomal activity against Trypanosoma cruzi MHOM/Pe/2011/Arequipa;DTU 5 epimastigote assessed as change in RNA level at IC50 measured after 72 hrs by acridine orange staining based flow cytometry relative to control. It counts as functional. The method in brief:
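They were stained with rhodamine 123 or acridine orange and analysed by flow cytometry. Index of variation = (TM−CM)/CM, from median fluorescence of treated (TM) and untreated (CM) parasites.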
Background: Flow cytometry measures light scatter and fluorescence of single cells or particles in a stream.

Data set [15] is described as follows: Toxicity in BALB/c mouse infected with Trypanosoma cruzi MHOM/Pe/2011/Arequipa;DTU 5 bloodstream trypomastigote assessed as decrease in serum uric acid level in acute phase at 20 mg/kg/day, po administered for 5 consecutive days starting from day 8 post infection and measured at day 14 post infection by biochemical analysis relative to control. The data set is classed as organism-based. Further details: scale not given: the % may be the effect or the level left. The conditions noted are these: in vivo. The method in brief: as §2

The nature of data set [16]: Toxicity in BALB/c mouse infected with Trypanosoma cruzi MHOM/Pe/2011/Arequipa;DTU 5 bloodstream trypomastigote assessed as increase in serum alanine aminotransferase level in chronic phase at 20 mg/kg/day, po administered for 5 consecutive days starting from day 70 post infection and measured at day 76 post infection relative to control. The conditions noted are these: in vivo. The data set is classed as organism-based. In outline: as §2

Turning to `O=C(CCN1CCN(c2ccc(Cl)cc2)CC1)c1ccc(O)cc1`, the concentration for half-maximal inhibition (IC50) in the data set with Trypanosoma cruzi [1] worked out at 6.8 µM; in the data set with Trypanosoma cruzi [2], 2 µM; with Trypanosoma cruzi [4], 3 µM; in the data set with Trypanosoma cruzi [7] it was 2.1 µM; in the data set on Trypanosoma cruzi [9] it was 4.5 µM; in the data set with Trypanosoma cruzi [13] it was 0.7 µM. The Activity entry in data set [3] was “<= 10%”; in [10] it was “<= 10%”; in the data set on Trypanosoma cruzi [11], 63%; in the data set with Trypanosoma cruzi [14], -5.1%; in data set [15], “<= 10%”; in data set [16], “<= 10%”. For the same compound, the result with Trypanosoma cruzi [5] was Active. For the same compound, the selectivity ratio is 23.2 in data set [6], 141 in [8] and 49.6 in [12].

Turning to `O=C(CCN1CCN(c2ccc(C(F)(F)F)cc2)CC1)c1ccc(O)cc1`, the 50% inhibitory concentration (IC50) in the data set with Trypanosoma cruzi [1] came out at 9.4 µM; in the data set with Trypanosoma cruzi [2], 2.1 µM; with Trypanosoma cruzi [4] it was 3.9 µM; in the data set on Trypanosoma cruzi [7] it was 2.3 µM; in the data set with Trypanosoma cruzi [9], 6.6 µM; in the data set with Trypanosoma cruzi [13], 0.9 µM. The Activity entry in data set [3] was “<= 20%”; in data set [10] it was “<= 10%”; in the data set on Trypanosoma cruzi [11], 50%; in the data set on Trypanosoma cruzi [14] it was -4.2%; in data set [15] it was “<= 20%”; in [16], > 40%. Moreover, the outcome in the data set with Trypanosoma cruzi [5] was Active. The selectivity ratio in data set [6] came to 16.2; in data set [8], 123; in [12], 45.7.

On to `O=C(Cn1ccnc1[N+](=O)[O-])NCc1ccccc1` [BENZNIDAZOLE], for which the half-inhibitory concentration (IC50) in the data set on Trypanosoma cruzi [1] was found to be 4.1 µM; in the data set with Trypanosoma cruzi [2], 33.3 µM; in the data set on Trypanosoma cruzi [4], 3.9 µM; in the data set on Trypanosoma cruzi [7] it was 6.7 µM; in the data set with Trypanosoma cruzi [9], 4.4 µM; with Trypanosoma cruzi [13], 6.2 µM. For the same compound, the Activity entry in [3] is recorded as “<= 10%”; in data set [10], “<= 30%”; in the data set on Trypanosoma cruzi [11] it was 38%; in the data set with Trypanosoma cruzi [14], -4.7%; in data set [15], “<= 30%”; in [16], > 40%. In addition, in the data set with Trypanosoma cruzi [5], the outcome was Active. Besides, the selectivity ratio was > 45.6 in data set [6], > 32.5 in [8] and > 29.9 in [12].
